Assay outcomes: PubChem BioAssay, several laboratories
MPTP block = mitochondrial permeability transition pore inhibitors, primary screen, biochemical, isolated mouse mitochondria, absorbance | inhibition, % at 10 µM | actives 1.4% (n = 360,000) | Ca2+ swelling absorbance, 30 min | AID 602449, 2012;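 active means inhibition of 50% or more, scaled per plate between neutral and stimulator controls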
OX1R antag-1 = antagonists of human orexin 1 receptor (OX1R) | Orexin/Hypocretin receptor type 1 (Homo sapiens), O43613 | OX1R-expressing cells, FRET antagonist read-out | inhibition, % at 6.6 µM | actives 1.8% (n = 330,000) | AID 485270, 2010; in the data active means inhibition mostly above about 38%, no sharp cut-off; inactive means mostly below about 40%
GPR7 antag = GPR7 receptor antagonists, primary screen, cell-based, fluorescence, single concentration; GPR7-expressing cells, fluorescence antagonist assay; Neuropeptides B/W receptor type 1 (Homo sapiens), P48145; actives 1.1% (n = 290,000); inhibition, % at 4.4 µM; in the data active means inhibition above about 16%, passing the limit was not always enough;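 further: cells stimulated with the agonist NPW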
Target sequence (P48145 whole entry, looked up): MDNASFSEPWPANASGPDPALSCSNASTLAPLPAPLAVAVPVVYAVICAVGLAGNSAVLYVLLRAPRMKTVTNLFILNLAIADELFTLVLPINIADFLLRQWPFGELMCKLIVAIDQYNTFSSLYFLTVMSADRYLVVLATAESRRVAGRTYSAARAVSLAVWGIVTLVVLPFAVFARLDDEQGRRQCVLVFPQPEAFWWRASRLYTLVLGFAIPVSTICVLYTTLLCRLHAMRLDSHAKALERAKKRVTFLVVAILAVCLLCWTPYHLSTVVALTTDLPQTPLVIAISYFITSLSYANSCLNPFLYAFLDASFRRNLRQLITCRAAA
OX1R antag-2 = OX1R (HCRTR1) antagonists, primary screen, fluorescence, CHO/OX1R cells, Fluo-8 calcium, orexin A; Orexin/Hypocretin receptor type 1 (Homo sapiens), O43613; Fluo-8 calcium fluorescence; inhibition, % at 5 µM; actives 0.43% (n = 330,000); AID 434989, 2010;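 active means inhibition above its plate's threshold, mean inhibition of all tested compounds on the plate plus 3 SD, cut at about 37% in these data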
CHO parental Ca = ATP-evoked calcium signal inhibitors, parental CHO, primary screen, counter-screen for OX1R antagonist project, cell-based, fluorescence, Fluo-8 calcium dye | parental CHO-K1, ATP-induced calcium, Fluo-8 fluorescence | inhibition, % at 5.6 µM | actives 0.63% (n = 330,000);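 active means inhibition above that plate's mean sample inhibition plus 3 SD, cut at about 26% in these data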
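Material – parental CHO cells · Reagent – ATP stimulus · Compound – single nominal dose of 5.6 µM per compound · Detection – Fluo-8 fluorescence · Read-out basis – percent inhibition of calcium signal · Controls – ATP-challenged DMSO wells low, unchallenged DMSO wells high · Repeats – no replicates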
OX1R HTRF confirm = OX1R (HCRTR1) antagonists, confirmation, cell-based, HTRF | shares compounds with OX1R antag-1 | OX1R-expressing cells, HTRF antagonist assay | inhibition, % at 6.6 µM | actives 49% (n = 1,800) | AID 492964, 2010; in the data active means inhibition above about 55%;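 further: CHO cells expressing OX1R stimulated with orexin A at about EC80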
CHO-K1 HTRF cnt = signal inhibition in parental CHO-K1 cells, counter-screen for OX1R antagonist project, cell-based, HTRF. actives 48% (n = 1,800). inhibition, % at 6.6 µM. shares compounds with OX1R antag-1. HTRF counterscreen; in the data active means inhibition above about 17%
Numbers stand for hits; . = inactive; / = no result given. Compounds with a hit are over-represented: about 3.8% of the library has one in this group of screens.

SMILES | MPTP block | OX1R antag-1 | GPR7 antag | OX1R antag-2 | CHO parental Ca | OX1R HTRF confirm | CHO-K1 HTRF cnt
CCOc1ccc(NC(=NCc2ccc3c(c2)OCO3)SC2CC(=O)N(c3ccc(OCC)cc3)C2=O)cc1 (configuration not stated) | . | . | . | . | . | / | /
CCCn1c(N)c(N(CCOC)C(=O)/C=C/c2cccc(Cl)c2)c(=O)[nH]c1=O | . | . | . | . | . | / | /
O=C(Cc1ccc(Br)cc1)Nc1ccc(Cl)cc1 | . | . | . | . | . | / | /
O=c1c2ccccc2nc2n1CC/C2=C\N1CCN(c2ccc([N+](=O)[O-])cc2)CC1 | . | 94 | / | . | . | . | 23
CC(=O)c1nnn(-c2ccc([N+](=O)[O-])cc2C)c1C | . | 162 | . | . | . | . | 40
Cc1cc(C(=O)COC(=O)c2ccccc2O)c(C)n1CC1CCCO1 (configuration not stated) | . | . | / | . | . | / | /
CCOC(=O)c1nnn(-c2ccc([N+](=O)[O-])cc2)c1C | . | 111 | . | . | . | . | 54
Cc1ccc2ncc(NC(=O)c3ccc(F)cc3)c(=O)n2c1 | . | 91 | . | . | . | . | 33
CC1CCN(Cc2nnnn2-c2cccc([N+](=O)[O-])c2)CC1 | . | . | . | . | . | / | /
Cn1c(=O)c2c(ncn2CC(=O)OCC(=O)Nc2cccc(C#N)c2)n(C)c1=O | . | / | / | / | / | / | /
CCOC(=O)N/N=C(/C)c1ccc([N+](=O)[O-])o1 | . | 93 | . | . | . | . | 77
O=C(CSc1ncn[nH]1)Nc1c(Br)cc([N+](=O)[O-])cc1Br | . | 96 | . | . | . | . | 45
CCOC(=O)c1sc(NC(=O)CCN2CC(C)OC(C)C2)c(C(=O)OCC)c1C (configuration not stated) | / | . | . | . | . | / | /
COc1ccc(Cl)cc1N(CC(=O)NCCSc1ccccn1)S(=O)(=O)c1ccccc1 | . | 79 | . | . | . | 80 | .
CC(C)(CO)N=C1NS(=O)(=O)c2cc([N+](=O)[O-])ccc21 | . | 99 | . | . | . | 56 | 63
N#CC1=C(N)Oc2c(ccc3cccnc23)C1c1cccnc1 (configuration not stated) | . | 96 | . | . | . | . | .
Cc1ccc(S(=O)(=O)N(C)CC(=O)Nc2cccnc2)cc1 | . | . | . | . | . | / | /
Cc1ccc(NS(=O)(=O)c2ccc(Br)cc2)nc1 | . | . | . | . | . | / | /
COc1ccc(-c2cc3ncc(C(C)=O)c(C)n3n2)cc1 | . | . | . | . | . | / | /
COc1ccc(-c2csc(Nc3ncccc3C)n2)cc1OC | . | 84 | . | . | . | 73 | .
Cc1ccc(NC(=O)CSc2nnc(-c3ccncc3)n2C)cc1S(=O)(=O)N1CCOCC1 | . | . | . | . | . | / | /
Cc1ccc(/C=C2\SC(=O)N(CCC(=O)N3CCN(C)CC3)C2=O)cc1 | . | 126 | . | . | . | . | 27
O=C(NNc1c2ccccc2nc2ccccc12)c1ccc(O)cc1O | . | 102 | . | . | . | 84 | 20
COc1ccccc1C(=O)NCC(=O)N=Nc1c(O)n(C(C)C)c2ccccc12 | . | 93 | . | . | . | 76 | .
O=[N+]([O-])c1ccc(C[n+]2ccc(Cc3ccccc3)cc2)cc1 | . | 111 | . | . | . | 73 | 48
SMILES | MPTP block | OX1R antag-1 | GPR7 antag | OX1R antag-2 | CHO parental Ca | OX1R HTRF confirm | CHO-K1 HTRF cnt
COc1ccc(NC(=S)NCCSc2ccc(C)cc2)c(OC)c1 | . | . | . | . | . | / | /
CCCS(=O)(=O)N1CCN(c2cc3c(cc2[N+](=O)[O-])n(C)c(=O)n3C)CC1 | . | 78 | . | . | . | . | 49
CCN(CC)c1ccc(/C=N/NC(=O)c2ccoc2C)c(O)c1 | . | 85 | . | . | . | 91 | .
O=C(/C=C/c1cccc([N+](=O)[O-])c1)N1CCN(c2ccccc2F)CC1 | . | . | . | . | . | / | /
O=C(COc1ccc2c3c(c(=O)oc2c1)CCC3)NCc1cccnc1 | . | . | . | . | . | / | /
CCOP(=O)(OCC)C(Nc1ccc(OC)cc1)c1ccco1 (configuration not stated) | . | . | . | . | . | / | /
Cc1ccc(C(C(=O)NC(C)(C)C)N(Cc2ccccc2)C(=O)c2snc(C(N)=O)c2N)o1 (configuration not stated) | . | . | . | . | . | / | /
